# B1: tRNA (parent)
# chain: GUUCCGUUGGCGUAAUGGUAACGCGUCUCCCUCCUAAGGAGAAGACUGCGGGUUCGAGUCCCGUACGGAACG
# Variants of: B1
# Assay: yeast fitness, log relative to wild type (ln ratio); higher = fitter; tRNA-Arg(CCU), competitive growth, 37 C, 1 M NaCl
# Summary of the method: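 Fitness is the natural log of each genotype's generations divided by the wild type's. Generations were derived as OD-scaled log2 output/input frequency from 125 bp paired-end Illumina counts, weighting replicates by inverse variance. Pools of the tRNA-Arg(CCU) variant library, on a HIS3 centromeric plasmid in BY4742 lacking the chromosomal gene, grew ~6.5 generations (~26.5 h) in SC-HIS 1M NaCl at 37 °C after 4 generations in SC-HIS at 30 °C.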
row,Variant,yeast fitness (ln)
1,AUUCCAUUGGCGUAAUGGUAACGCGUUUCCCUCCUAAGGAGAAGAUUGCGGGUUCGAGUCCCGUAAGGGGUG [G1A G6A C27U C46U C66A A69G A70G C71U],-0.145
2,AUUCCAUUGGCGUAAUGGUAACGCGUUUCCCUCCUAAGGAGAAGAUUGCGGGUUCGAGUCCCGUACGGAAUG [G1A G6A C27U C46U C71U],-0.253
3,AUUCCAUUGGCGUAAUGGUAACGCGUUUCCCUCCUAAGGAGACGACUGCGGGUUCGAGUCCCGUAUGGAGCG [G1A G6A C27U A43C C66U A70G],-0.431
4,AUUCCAUUGGCGUAAUGGUAACGCGUUUCCCUCCUAAGGAGACGACUGCGGGUUCGAGUCCCGUAUGGAUCG [G1A G6A C27U A43C C66U A70U],-0.304
5,AUUCCAUUGGCGUAAUGGUAACGCGUUUCCCUCCUAAGGAGAAGAUUGCGGGUUCGAGUCCCGUAUGGAGUG [G1A G6A C27U C46U C66U A70G C71U],-0.21
6,AUUCCAUUGGCGUAAUGGUAACGCGUUUCCCUCCUAAGGAGAAGAUUGCGGGUUCGAGUCCCGUACGGGGUG [G1A G6A C27U C46U A69G A70G C71U],-0.316
7,AUUCCAUUGGCGUAAUGGUAACGCGUUUCCCUCCUAAGGAGACGAUUGCGGGUUCGAGUCCCGUACGGAUUG [G1A G6A C27U A43C C46U A70U C71U],-0.263
8,AUUCCAUUGGCGUAAUGGUAACGCGUUUCCCUCCUAAGGAGAAGAUUGCGGGUUCGAGUCCCGUACGGGGCG [G1A G6A C27U C46U A69G A70G],-0.224
9,AUUCCAUUGGCGUAAUGGUAACGCGUUUCCCUCCUAAGGAGAAGAUUGCGGGUUCGAGUCCCGUACGGGUCG [G1A G6A C27U C46U A69G A70U],-0.24
10,AUUCCAUUGGCGUAAUGGUAACGCGUUUCCCUCCUAAGGAGACGACUGCGGGUUCGAGUCCCGUAAGGAGUG [G1A G6A C27U A43C C66A A70G C71U],-0.267
11,AUUCCAUUGGCGUAAUGGUAACGCGUUUCCCUCCUAAGGAGAAGACUGCGGGUUCGAGUCCCGUAUGGGGUG [G1A G6A C27U C66U A69G A70G C71U],-0.442
12,AUUCCAUUGGCGUAAUGGUAACGCGUUUCCCUCCUAAGGAGAAGAUUGCGGGUUCGAGUCCCGUAUGGAACG [G1A G6A C27U C46U C66U],-0.421
13,AUUCCAUUGGCGUAAUGGUAACGCGUUUCCCUCCUAAGGAGAAGACUGCGGGUUCGAGUCCCGUAAGGAUCG [G1A G6A C27U C66A A70U],-0.139
14,AUUCCAUUGGCGUAAUGGUAACGCGUUUCCCUCCUAAGGAGACGAUUGCGGGUUCGAGUCCCGUAUGGAGUG [G1A G6A C27U A43C C46U C66U A70G C71U],-0.338
15,AUUCCAUUGGCGUAAUGGUAACGCGUUUCCCUCCUAAGGAGAAGACUGCGGGUUCGAGUCCCGUACGGGUCG [G1A G6A C27U A69G A70U],-0.353
16,AUUCCAUUGGCGUAAUGGUAACGCGUUUCCCUCCUAAGGAGAAGACUGCGGGUUCGAGUCCCGUACGGGGCG [G1A G6A C27U A69G A70G],-0.342
17,AUUCCAUUGGCGUAAUGGUAACGCGUUUCCCUCCUAAGGAGACGAUUGCGGGUUCGAGUCCCGUAUGGAACG [G1A G6A C27U A43C C46U C66U],-0.131
18,AUUCCAUUGGCGUAAUGGUAACGCGUUUCCCUCCUAAGGAGACGAUUGCGGGUUCGAGUCCCGUAUGGGAUG [G1A G6A C27U A43C C46U C66U A69G C71U],-0.499
19,AUUCCAUUGGCGUAAUGGUAACGCGUUUCCCUCCUAAGGAGAAGAUUGCGGGUUCGAGUCCCGUACGGGAUG [G1A G6A C27U C46U A69G C71U],-0.238

row,Variant,yeast fitness (ln)
1,AUUCCAUUGGCGUAAUGGUAACGCGUUUCCCUCCUAAGGAGACGAUUGCGGGUUCGAGUCCCGUAAGGAGUG [G1A G6A C27U A43C C46U C66A A70G C71U],-0.293
2,AUUCCAUUGGCGUAAUGGUAACGCGUUUCCCUCCUAAGGAGAAGAUUGCGGGUUCGAGUCCCGUAUGGAGCG [G1A G6A C27U C46U C66U A70G],-0.236
3,AUUCCAUUGGCGUAAUGGUAACGCGUUUCCCUCCUAAGGAGAAGAUUGCGGGUUCGAGUCCCGUAUGGAUCG [G1A G6A C27U C46U C66U A70U],-0.198
4,AUUCCAUUGGCGUAAUGGUAACGCGUUUCCCUCCUAAGGAGAAGACUGCGGGUUCGAGUCCCGUACGGGGUG [G1A G6A C27U A69G A70G C71U],-0.344
5,AUUCCAUUGGCGUAAUGGUAACGCGUUUCCCUCCUAAGGAGACGAUUGCGGGUUCGAGUCCCGUAUGGAAUG [G1A G6A C27U A43C C46U C66U C71U],-0.166
6,AUUCCAUUGGCGUAAUGGUAACGCGUUUCCCUCCUAAGGAGAAGACUGCGGGUUCGAGUCCCGUAAGGAAUG [G1A G6A C27U C66A C71U],-0.224
7,AUUCCAUUGGCGUAAUGGUAACGCGUUUCCCUCCUAAGGAGAAGAUUGCGGGUUCGAGUCCCGUACGGAGCG [G1A G6A C27U C46U A70G],-0.208
8,AUUCCAUUGGCGUAAUGGUAACGCGUUUCCCUCCUAAGGAGAAGAUUGCGGGUUCGAGUCCCGUACGGAUCG [G1A G6A C27U C46U A70U],-0.164
9,AUUCCAUUGGCGUAAUGGUAACGCGUUUCCCUCCUAAGGAGACGAUUGCGGGUUCGAGUCCCGUAUGGAUUG [G1A G6A C27U A43C C46U C66U A70U C71U],-0.413
10,AUUCCAUUGGCGUAAUGGUAACGCGUUUCCCUCCUAAGGAGACGACUGCGGGUUCGAGUCCCGUAUGGGUUG [G1A G6A C27U A43C C66U A69G A70U C71U],-0.628
11,AUUCCAUUGGCGUAAUGGUAACGCGUUUCCCUCCUAAGGAGAAGACUGCGGGUUCGAGUCCCGUACGGAGCG [G1A G6A C27U A70G],-0.34
12,AUUCCAUUGGCGUAAUGGUAACGCGUUUCCCUCCUAAGGAGAAGACUGCGGGUUCGAGUCCCGUACGGAUCG [G1A G6A C27U A70U],-0.293
13,AUUCCAUUGGCGUAAUGGUAACGCGUUUCCCUCCUAAGGAGAAGACUGCGGGUUCGAGUCCCGUAUGGGUUG [G1A G6A C27U C66U A69G A70U C71U],-0.387
14,AUUCCAUUGGCGUAAUGGUAACGCGUUUCCCUCCUAAGGAGAAGACUGCGGGUUCGAGUCCCGUAUGGAACG [G1A G6A C27U C66U],-0.283
15,AUUCCAUUGGCGUAAUGGUAACGCGUUUCCCUCCUAAGGAGACGACUGCGGGUUCGAGUCCCGUAUGGGGCG [G1A G6A C27U A43C C66U A69G A70G],-0.383
16,AUUCCAUUGGCGUAAUGGUAACGCGUUUCCCUCCUAAGGAGAAGACUGCGGGUUCGAGUCCCGUACGGGUUG [G1A G6A C27U A69G A70U C71U],-0.504
17,AUUCCAUUGGCGUAAUGGUAACGCGUUUCCCUCCUAAGGAGAAGAUUGCGGGUUCGAGUCCCGUAUGGAAUG [G1A G6A C27U C46U C66U C71U],-0.0279
18,AUUCCAUUGGCGUAAUGGUAACGCGUUUCCCUCCUAAGGAGACGAUUGCGGGUUCGAGUCCCGUACGGAGUG [G1A G6A C27U A43C C46U A70G C71U],-0.315
19,AUUCCAUUGGCGUAAUGGUAACGCGUUUCCCUCCUAAGGAGACGAUUGCGGGUUCGAGUCCCGUACGGAAUG [G1A G6A C27U A43C C46U C71U],-0.247

# — the RNAGym collection of RNA variant scans (doi:10.1038/s41586-018-0170-7)
